This is a sample that favours compounds with a hit; in the whole collection about 1.3% have one here.
HKDC1 inh – HKDC1 (human) hexokinase inhibition; Q2TB90; inhibition, % at 20 µM; recombinant HKDC1, G6PDH/diaphorase resazurin coupled fluorescence; AID 493160; 340,000 compounds, 0.16% hits;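 active = inhibition above about 35% when tested at 20 µM, limit read from the data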;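 also: plate controls were DMSO wells with enzyme for no effect and DMSO wells lacking enzyme for full effect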
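test system = in-house recombinant HK5 (HKDC1) enzyme | amount = HKDC1 at 5 µg/mL | control set = DMSO-enzyme wells negative, buffer-substituted wells positive | compound = one dose of 20 µM, 1% DMSO | schedule = reaction time 90 min, room temperature, protected from light | technique = resorufin fluorescence at 613 nm | reagent = glucose with 1 mM ATP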
Diaph inh CS – diaphorase inhibition or chemical oxidation counter-screen; diaphorase resazurin-to-resorufin fluorescence, NADH, 16 min; bacterial (C. kluyveri) enzyme, not human; 190,000 compounds, 0.69% hits; inhibition, % at 20 µM;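 active = primary screen inhibition at 20 µM above a set limit, cut at about 50% in these data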;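 also: plate controls were DMSO with full reaction for no effect and wells lacking NADH for full effect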
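Test system: Clostridium kluyveri diaphorase enzyme / Quantity: diaphorase at 0.14 U/mL in enzyme working solution / Incubation: 16-min room-temperature incubation before reading / Benchmarks: NADH-free wells as positive control, DMSO-only neutral wells / Signal: resorufin fluorescence 544/590 nm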
G6PDH CS – inhibits Leuconostoc G6PDH, flagging false hits in G6PDH-based assays; Purified L. mesenteroides G6PDH, diaphorase/resazurin coupled fluorescence, 45 min; inhibition, % at 5 µM; 200,000 compounds, 0.12% hits; in the data active = inhibition above about 50%
PfG6PD inh – PfG6PD (Plasmodium falciparum) enzyme inhibition; inhibition, % at 20 µM; AID 504690; 350,000 compounds, 0.78% hits; PfGluPho enzyme, NADPH resazurin-diaphorase fluorescence;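 active = inhibition reaching at least a set limit at 20 µM in the primary screen, cut at about 59% in these data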;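 also: 0% = DMSO wells with substrate and 100% = DMSO wells lacking glucose-6-phosphate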
Diaphorase act – activates diaphorase or chemically reduces, flagging diaphorase assay artifacts. 190,000 compounds, 0.005% hits. Diaphorase/resazurin coupled assay, resorufin fluorescence, 16 min; active compounds read high; 1 = vehicle wells, 0 = NADH-free wells. activation factor at 20 µM;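 active = diaphorase activity raised at least twofold by the compound at 20 µM; inactive = activation factor below 2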
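Material: bacterial diaphorase enzyme (C. kluyveri); amount: enzyme 0.07 U/mL final; reagent: NADH substrate 0.114 mM plus resazurin dye 0.1 mM, final; doses: single compound dose of 20 µM, 1% DMSO final; timing: 16 min enzyme reaction, ambient temperature; measured by: fluorescence of resorufin, 544 nm excitation, 590 nm emission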
HKDC1 act conf – confirmation of human HKDC1 activators. inhibition, % at 20 µM. 740 compounds, 14% hits. shares compounds with HKDC1 inh. recombinant HKDC1, G6PDH/diaphorase resazurin fluorescence; active compounds read low;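 active = inhibition at or below a set negative limit, negative inhibition meaning the enzyme was activated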
* = called active by the depositor; · = no result given.

SMILES	HKDC1 inh	Diaph inh CS	G6PDH CS	PfG6PD inh	Diaphorase act	HKDC1 act conf
CCOc1ccc(CCNC(=O)c2ccc3c(=O)[nH]c4c(C(=O)NC(C)C)sc(=S)n4c3c2)cc1	41*	·	·	4	·	26
Cc1nc2ccccc2n1C(=O)c1ccc(Cl)cc1[N+](=O)[O-]	-9	54*	17	7	0.5	·
O=C1C=C(Nc2ccc(F)cc2)c2ccccc2C1=O	42*	·	·	8	·	4
NC(=O)c1sc2nc3c(c(-c4ccco4)c2c1N)CCCC3	-1	·	·	11	·	·
CN(C)Cc1c(O)ccc2c3c(c(=O)oc12)CCCCC3	-3	8	3	13	0.9	·
N/C(=N\OCC(=O)Nc1ccc(F)c(Cl)c1)c1ccccc1	-2	·	·	-2	·	·
CCOC(=O)Cn1c2ccc(F)cc2c2nc(C)sc21	-62	15	7	23	0.8	-37*
N=C1/C(=C\c2coc3ccccc3c2=O)C(=O)N=C2SC(c3ccncc3)=NN12	45*	·	·	8	·	32
Cc1ccc(/C=N/NC(=O)c2c(-c3ccccc3)noc2C)o1	4	13	9	36	0.9	·
C=C(C)[C@@H](O)COc1c2ccoc2cc2oc(=O)ccc12	1	·	·	15	·	·
COCCN1C(=O)N(c2cccc(C)c2)C(=O)C1CC(=O)Nc1ccc(F)cc1 (centres undefined)	2	7	-2	1	0.9	·
Cc1ccc2oc(C(=O)N3CCC(N4CCSCC4)CC3)c(C)c2c1	35*	·	·	1	·	-13
Cc1cc(C)c2cc(C)c3nnc(SCC(=O)NCc4ccc5c(c4)OCO5)n3c2c1	32	43	15	-6	0.6	31
CC1(C)NC(=O)N(CC(=O)N2CCN(S(=O)(=O)c3ccccc3C(F)(F)F)CC2)C1=O	-3	·	·	-8	·	·
O=[N+]([O-])c1ccccc1-c1ccc(C(=S)N2CCCCC2)o1	-4	·	·	28	·	·
COc1ccc(CC(=O)N2CCN(c3ccccc3F)CC2)cc1OC	-1	·	·	1	·	·
Cc1nc([N+](=O)[O-])c(Br)n1Cc1ccc(Cl)c(Cl)c1	35	9	4	6	0.9	54
CCSc1nnc(NC(NC(=O)c2ccco2)(C(F)(F)F)C(F)(F)F)s1	8	21	1	0	0.8	·
CCCCn1c(N)c(N(CC(C)C)C(=O)CN(C)S(=O)(=O)c2ccc(C)cc2)c(=O)[nH]c1=O	-5	·	·	1	·	·
COc1cc(OC)c(OC)cc1CCC(C)NCCC(c1ccccc1)c1ccccc1 (centres undefined)	81*	·	·	18	·	-24
CN(C)C(=O)c1cc(Cl)ccc1Sc1cc(Cl)ccc1Cl	-1	13	2	32	0.9	·
COc1ccc(-n2c(N)c(C(=O)NCc3ccco3)sc2=S)cc1	-3	20	11	48	0.8	·
O=C(O)c1cc(O)c2c(c1)[C@@H]([C@H]1c3cc(C(=O)O)cc(O)c3C(=O)c3c(O[C@@H]4O[C@H](CO)[C@@H](O)[C@H](O)[C@H]4O)cccc31)c1cccc(O[C@@H]3O[C@H](CO)[C@@H](O)[C@H](O)[C@H]3O)c1C2=O	80*	·	·	30	·	34
COc1cc(NC(=O)CN2CCC(C)CC2)c(C)cc1[N+](=O)[O-]	-10	16	2	-10	0.8	·
O=C1c2sc3nc4n(c(=O)c3c2CCC1Br)CCCCC4 (centres undefined)	9	62*	10	80*	0.4	·
SMILES	HKDC1 inh	Diaph inh CS	G6PDH CS	PfG6PD inh	Diaphorase act	HKDC1 act conf
COc1ccc(CN2C(=O)c3cccnc3C2O)cc1 (centres undefined)	41*	0	6	14	1	36
C/C(=N/NC(=O)c1ccncc1)c1c[nH]c2ccccc12	-8	10	-4	8	0.9	·
C[C@@H]1CN([C@@H](C)CO)C(=O)c2cc(/C=C/c3ccccc3)cnc2O[C@@H]1CN(C)S(=O)(=O)c1ccc(F)cc1	·	·	·	3	·	·
O=C(NCCC1CC1(Cl)Cl)c1ccc([N+](=O)[O-])cc1 (centres undefined)	-1	·	·	10	·	·
CCOC(=O)C(CC)Sc1nnc2n1C(C)(C)Cc1ccccc1-2 (centres undefined)	-5	2	6	-2	1	·
O=C(/C=C/Sc1ccccc1)c1ccccc1	36*	3	2	25	1	2
Cc1ccccc1C(=O)Nc1ccc2c(C#N)c3nc4ccccc4nc3n2c1	37*	72*	33	18	0.3	7
CCCCC(CC)CN=C(N)NC(N)=NCCCCCCN=C(N)NC(N)=NCC(CC)CCCC (centres undefined)	42*	·	·	41	·	46
NC(=O)C1=C[C@H](c2csc3ccccc23)C[C@H](OCCCCO)O1	6	56*	18	16	0.4	·
Cc1ccc2oc(C(=O)N3CCN(CC(=O)NC(C)C)CC3)c(C)c2c1	-6	·	·	-4	·	·
CC(=O)c1ccc2c(c1)C1C=CCC1C(C(=O)O)N2 (centres undefined)	34	77*	7	28	0.2	36
COc1ccccc1/C=C\C(=O)NCC(=O)N/N=C/c1ccc(O)cc1O	-41	·	·	-30	·	-32
O=C(CCl)N1CCN2C(=O)c3ccccc3C12c1ccc(Cl)cc1 (centres undefined)	32	5	2	17	1	8
CCN1CCN(CC(=O)n2c3c(c4ccccc42)CC(C)CC3)CC1 (centres undefined)	-7	11	-38	24	0.9	·
CN(C)C(=S)NC1(C)CCS(=O)(=O)C1 (centres undefined)	-2	-10	14	13	1.1	·
O=C(CNC(=O)c1cccs1)N/N=C/c1ccc(O)cc1O	-46	13	-10	-28	0.9	-26
COc1ccc(OC(=O)N2C/C(=C/c3ccccc3)C(=O)/C(=C\c3ccccc3)C2)cc1	36*	·	·	14	·	2
Cc1ccc(NC(=O)CCC(=O)OCC(=O)c2ccc(Oc3ccc([N+](=O)[O-])cc3)cc2)cc1C	-3	19	-6	-17	0.8	·
Cc1ccc(-n2c(N)c(C(=O)N3CCCCC3)sc2=S)cc1	-4	10	3	41	0.9	·
Cc1nc2oc3c(NCc4ccccc4)ncnc3c2c2c1COC(C)(C)C2	26	28	11	19	0.7	·
COC1=CC(=O)C(OC)=C(OC)C1=O	76*	·	·	120*	·	72
Cc1ccc(S(=O)(=O)N(C(=O)c2ccco2)c2cc3sc(=O)oc3c3ccccc23)cc1	37*	48	4	54	0.5	-5
Cc1ccc2oc(=O)c3cnn(CC(=O)N4CCc5ccccc5C4)c3c2c1	-40	31	-9	-49	0.7	-51*
COCCN(C(=O)COC(=O)c1cc2c(s1)CCC2)c1c(N)n(Cc2ccccc2)c(=O)[nH]c1=O	35*	·	·	8	·	16
Cc1sc2c(c1C)C(=O)NC(c1ccccc1F)N2 (centres undefined)	-10	·	·	75*	·	·
Cc1ccc(S(=O)(=O)Nc2ccc(O)c3ccccc23)c(C)c1	52*	·	·	40	·	25

Screens from PubChem BioAssay.
